# Screen size: about 140,000 compounds; about 710 (0.51%) were called active. This is one part of a sample in which actives are shown more often than they occur. Values without a mark were called inactive.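 How the source made its calls: active means inhibition above a set limit, 3 SD over the mean compound inhibition (cut at about 44% in these data); inactive means the rest.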
# Assay: BB579 yeast growth reduction, restrictive medium – S. cerevisiae, yeast lifespan-shortening project, primary screen (AID 804)
# Conditions: OD615, 48 h, at 10 µM, active compounds read high
# Method in brief: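 Test system: DeaD yeast strain BB579 / Buffer or medium: restrictive glucose-based CSMM-D medium / Doses: single 10 µM dose / Schedule: 4 h cell preincubation, 48 h compound exposure, 30 °C humidified / Technique: culture absorbance at 615 nm / Controls: amphotericin B positive control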
row,SMILES,inhibition
1,CCOC(=O)c1sc(NC(=O)COc2ncnc3ccccc23)c(C(=O)OCC)c1C,-43.9%
2,CCN1/C(=C/c2ccc3ccc(C)cc3[n+]2CC)Sc2ccccc21,82.5% (active)
3,CC(OC(=O)CNS(=O)(=O)/C=C/c1ccccc1)C(=O)Nc1ccc(S(=O)(=O)N2CCCC2)cc1 (stereo not given),-25.4%
4,Cc1ccc(OCC(=O)Nc2ccccc2Sc2ccc(Cl)cc2)c([N+](=O)[O-])n1,-29.5%
5,CCOC(=O)c1sc2nc(C)nc(SCC(N)=O)c2c1C,-20.9%
6,Cc1cc(Cl)ccc1NC(=S)N1CCC(C(N)=O)(N2CCCCC2)CC1,1.37%
7,Cc1cc(/C=C2\SC(=Nc3ccc(N4CCOCC4)cc3)N(C)C2=O)c(C)n1-c1cccnc1,-7.27%
8,C#CCCCc1nc2ccccc2c(=O)n1N,-33.7%
9,COC(=O)c1sc2ncccc2c1OCc1ccc(Cl)cc1Cl,-44.1%
10,COc1cc(/C=C2\SC(=S)N(Nc3ncc(C(F)(F)F)cc3Cl)C2=O)cc(OC)c1OC,-16.3%
11,COc1cc(OC)c(C(=O)Nc2ccccc2-c2ccccc2)cc1OC,-28.8%
12,COc1ccc(Cc2nnc(N/N=C/c3ccccc3O)[nH]c2=O)cc1OC,-57%
13,O=C(CNCc1ccc(F)cc1)Nc1ccccc1-c1ccccc1,-20.9%
14,COc1ccc(C(=O)C[n+]2ccc(C)cc2)cc1,-28.4%
15,CCSc1nc(C)nc2c1oc1ccccc12,-45.9%
16,Oc1c(Cl)cc(Cl)c(Cl)c1Cc1c(O)c(Cl)cc(Cl)c1Cl,71.3% (active)
17,Cn1c(=O)c(Sc2ccc(Cl)cc2)c(O)c2ccccc21,-21.7%
18,Cc1cc(C(=O)OC(C)C(=O)Nc2cccc(S(=O)(=O)N3CCOCC3)c2)c(C)o1 (stereo not given),-42.7%
19,COc1ccc(CCNC(=O)CSc2nc(-c3ccc(OC)c(OC)c3)ccc2C#N)cc1,-21.2%
20,Cc1cc(Br)ccc1NC(=O)C1CCCO1 (stereo not given),-21.5%
21,COCC(=O)Nc1cc(C(=O)OC)cc(C(=O)OC)c1,6.64%
22,COc1ccc(S(=O)(=O)N2CN(CCc3ccc(OC)c(OC)c3)c3nc4ccccc4nc32)cc1,-25.7%
23,O=S(=O)(NCCc1ccncc1)c1ccccc1,-4.48%
24,Cc1ccc(-c2nn(-c3ccccc3)cc2C(=O)Nc2cccc(S(=O)(=O)N3CCOCC3)c2)cc1,-29%

row,SMILES,inhibition
1,O=S(=O)(c1ccc(F)cc1)N1CCN(C(=S)NCc2ccco2)CC1,-18%
2,CCOC(=O)CC(NC(=O)C1c2ccccc2Oc2ccccc21)c1ccc(C)cc1 (stereo not given),-27.5%
3,Cc1ccc(S(=O)(=O)N(C)C)cc1NC(=O)/C=C/c1cccs1,-48%
4,CCOc1cc(N2CCOCC2)c(OCC)cc1NC(=O)COc1cccc2cccnc12,67.1% (active)
5,Cc1ccc(CNC(=O)Cn2c(=O)c3sccc3n(Cc3cccc([N+](=O)[O-])c3)c2=O)cc1,-44.2%
6,Cc1cc(OCCCC(=O)NCCN2C(=O)S/C(=C\c3cccnc3)C2=O)ccc1Cl,-3.48%
7,O=C(COC(=O)/C=C/c1cccc(Cl)c1)NCCc1ccccc1,-16.6%
8,NC(N)=N/N=C/c1ccc(OCc2ccc(Cl)cc2Cl)cc1,99.3% (active)
9,Cc1cccc(NC(=O)Cn2c(=O)n(Cc3ccccc3)c(=O)c3c(C)c(C)sc32)c1,-27.1%
10,NC1=C([N+](=O)[O-])C(c2ccccc2)C2=C(CCCC2=O)O1 (stereo not given),-44.3%
11,Cc1ccc(C(=O)Nc2sc(Cc3ccc4c(c3)OCO4)c(C)c2C(N)=O)cc1,-10.9%
12,CCn1ncc(CNC(=O)C2(C)CC2(Br)Br)c1C (stereo not given),-38.8%
13,CCOC(=O)c1nn(-c2ccccc2F)c2nc(Nc3ccccc3)cc(=O)n12,-45.6%
14,COc1cccc(NC(=S)NC(=O)c2c(Cl)c(C)nn2C)c1,-62.5%
15,Cc1nn(Cc2ccccc2)c(C)c1C(=O)NCCN1C(=O)S/C(=C\c2ccc(F)cc2)C1=O,-32.9%
16,COc1cccc(N(C(=O)C2COc3ccccc3O2)C(C(=O)NC2CCCCC2)c2ccc(O)cc2)c1 (stereo not given),-6.16%
17,Cc1cc2oc(C(=O)Nc3c(C)n(C)n(-c4ccccc4)c3=O)c(C)c2cc1Cl,-44%
18,Cc1ncc(CC(=O)n2cc(C(=O)c3cc(Cl)ccc3O)cn2)s1,68.2% (active)
19,O=C(Nc1nc(-c2ccc(-c3ccccc3)cc2)cs1)c1cnccn1,-18.9%
20,COCC(C)n1c(C)cc(C(=O)CSc2cc(C)c3ccccc3n2)c1C (stereo not given),-56.2%
21,CCc1ccc(NC(=O)CC2C(=O)NCCN2C(=S)Nc2ccccc2)cc1 (stereo not given),-24.6%
22,OC(CNCC1CCCO1)Cn1c2ccc(Br)cc2c2cc(Br)ccc21 (stereo not given),98.7% (active)
23,N/C(=N\OC(=O)CC1CCCCC1)c1ccccc1,-2.81%
24,CNc1ccc(NC(C)=O)cc1[N+](=O)[O-],-4.52%

row,SMILES,inhibition
1,COc1cc(Br)cc(/C=N/c2ncn[nH]2)c1O,54.7% (active)
2,Cc1ccc(Cl)cc1N1CCN(C(=O)c2cccc3c(=O)c(C)c(-c4ccccc4)oc23)CC1,-11.9%
3,Nc1nc(NC(=O)/C=C/c2ccccc2)nn1-c1ccccc1,-11.2%
4,CCN(CC)c1ccc(S(=O)(=O)N2CCOCC2)cc1NC(=O)CSc1cccc[n+]1[O-],89% (active)
5,Cc1ccc(NC(=O)COC(=O)CCc2nc3ccccc3n2-c2ccccc2)c(C)c1,-45.6%
6,CCOC(=O)c1cnc(-n2nc(C)cc2C)nc1NNc1cc(C)nc(-c2ccccc2)n1,63.6% (active)
7,O=C1c2cccc3cc(Br)cc(c23)C(=O)N1Nc1ccccc1,-67.3%
8,Oc1c(CN2CCN(c3ccc(F)cc3)CC2)cc(Cl)c2cccnc12,99.3% (active)
9,N#C/C(=C/c1cccc([N+](=O)[O-])c1)c1nnc2n1CCCCC2,-18.8%
10,COc1cccc(NC(=S)N(CCc2c(C)[nH]c3ccccc23)Cc2ccco2)c1,-16.9%
11,Fc1ccc2c(c1)C(c1cccnc1)=NNC(c1cccs1)=N2,-47.9%
12,COC(=O)c1ccc(C(=O)OC)c(NC(=S)N2CCN(c3ccc(F)cc3)CC2)c1,-49.1%
13,CCC(NC(=O)c1ccccc1NC(=O)c1ccccc1)C(=O)NNC(=O)CSc1nc2ccccc2o1 (stereo not given),-6.61%
14,Cc1ccc(-c2nn(C(C)(C)C)c3ncnc(N)c23)cc1,81.2% (active)
15,COc1ccc2nc(Nc3nc(-c4cc5ccccc5oc4=O)cs3)sc2c1,-1.96%
16,CCOC(=O)NN1C(=O)c2ccccc2NC1c1ccccc1O (stereo not given),7.28%
17,Cc1ccc(C(=O)OCc2nc(N)nc(Nc3ccccc3C)n2)cc1,-34.8%
18,O=[N+]([O-])c1cc(C(F)(F)F)ccc1NN=C1CCCC1,-8.75%
19,O=C(Nc1cccc([N+](=O)[O-])c1)c1ccc2c(c1)OCO2,-10.3%
20,CCOC(=O)C1=C(C)OC(N)=C(C#N)C1c1cncc(-c2ccc(F)cc2)c1 (stereo not given),-36.2%
21,COC(=O)c1ccccc1NC(=S)NC(=O)c1ccccc1F,-31.5%
22,COc1ccc(C(=O)NC(=S)NNC(=O)CCc2ccccc2)cc1,-10.9%
23,CC1CN/C(=C\C(=O)c2ccc(Br)cc2)C(=O)N1 (stereo not given),-42.4%
24,COc1ccc(C2Nc3ccccc3C(=O)N2c2ccc(F)cc2)cc1Cn1nnc2ccccc21 (stereo not given),-29.1%

row,SMILES,inhibition
1,CCc1cc(C(N)=O)c(NC(=O)c2ccc(OC)cc2)s1,13.8%
2,O=C(Nc1ccc2ccccc2c1)/C(=C/c1cccc(Br)c1)NC(=O)c1ccco1,-32.8%
3,Cc1cc(C)cc(OCC(=O)Nc2nc3ccc([N+](=O)[O-])cc3s2)c1,-41.2%
4,COc1ccc(/C=C/C(=O)c2ccc(OC)cc2O)cc1,-54.2%
5,Cc1c(C=O)c2ccccn2c1C(=O)c1ccncc1,43.9% (active)
6,Cc1csc(=Nc2ccccc2)n1CCO,-3.94%
7,C=CCN(CC=C)S(=O)(=O)c1ccc(C(=O)Nc2nc3c(s2)CCc2ccccc2-3)cc1,-67.9%
8,O=C(CCc1nc2ccccc2c(=O)[nH]1)OCC(=O)c1cccc(Cl)c1,-13.4%
9,COC(=O)Cn1c(=NC(=O)c2cc(OC)c(OC)c(OC)c2)sc2cc(OC)ccc21,-32.8%
10,COc1ccc(C)cc1NC(=O)C(Sc1ccccc1)c1ccccc1 (stereo not given),-2.09%
11,Cc1cccc(NC(=S)NCc2ccc3[nH]c4c(c3c2)CCCC4)c1,15.9%
12,O=C(COC(=O)/C=C/c1cn(-c2ccccc2)nc1-c1cccnc1)Nc1ccc(Cl)cc1Cl,-21.4%
13,Cc1ccc(OC(=O)CCC(=O)Nc2ccc(Br)cc2)cc1,3.42%
14,CCS(=O)(=O)N1Cc2ccccc2CC1C(=O)Nc1nc2ccc(F)cc2s1 (stereo not given),-23%
15,Cc1nc2ccc(C(=O)O)cc2[nH]1,44.4% (active)
16,COc1ccc(NC(=S)NCc2cccs2)c(OC)c1,-22.6%
17,O=C(NC1CCCC1)C(NS(=O)(=O)c1ccc(Br)s1)c1ccccc1 (stereo not given),-26.3%
18,CC(CNc1ccc([N+](=O)[O-])c2cccnc12)Nc1c([N+](=O)[O-])cc(C(F)(F)F)cc1[N+](=O)[O-] (stereo not given),-23.5%
19,O=C(O)c1ccc(/C=N/NC(=O)c2ccc(Br)cc2)cc1,-28.3%
20,CC(C)c1nc2ccc(C(=O)O)cc2[nH]1,-7.86%
21,CC1(C)CC(=O)C(N=Nc2ccc(S(=O)(=O)N3CCCCCC3)cc2)=C(O)C1,-5.4%
22,Cc1nc2sc(C(=O)c3ccccc3)c(N)c2c2c1CCCC2,8.75%
23,O=C(Nc1ccc([N+](=O)[O-])cc1)C1(c2ccccc2)CCOCC1,-16.4%

# Reference: PubChem BioAssay AID804 (SRMLSC, 2007)
